TRPC6 act: mouse TRPC6 channel activators, primary screen, cell-based, HEK293, membrane potential dye; Short transient receptor potential channel 6 (Mus musculus), Q61143; HEK293-TRPC6 membrane potential dye fluorescence; hits give high values; B-score at 10 µM; 310,000 compounds, 0.13% hits;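 active = B-score of the integrated fluorescence ratio above library mean plus 3 SD, and starting fluorescence ratio within library mean plus 5 SD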;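 note: higher score means more depolarization so channel activation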
TRPC6 inh: mouse TRPC6 channel inhibitors, primary screen, cell-based, HEK293, membrane potential dye; Short transient receptor potential channel 6 (Mus musculus), Q61143; ACh-evoked depolarization; hits give low values; B-score at 10 µM; 310,000 compounds, 1.1% hits; AID 2553, 2010;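 active = B-score under library mean minus 3 SD, initial fluorescence not abnormally high, positive integrated signal ratio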;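 note: B-score derived from integrated fluorescence ratio over the kinetic read; more negative B-score means stronger inhibition of depolarization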
TRPC4 agonist: activators of mouse TRPC4 channel, primary screen, Fluo4 calcium, HEK293 TRPC4beta/mu-opioid cells; Short transient receptor potential channel 4 (Mus musculus), Q9QUQ5; Fluo4 calcium fluorescence; hits give high values; B-score at 10 µM; 310,000 compounds, 0.49% hits; AID 2237, 2010;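 active = B-score above 5 SD of library B-scores, and initial fluorescence ratio not above library mean plus 5 SD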;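 note: positive B-score marks a calcium rise read as TRPC4 activation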
Target sequence (Q9QUQ5 whole entry, looked up): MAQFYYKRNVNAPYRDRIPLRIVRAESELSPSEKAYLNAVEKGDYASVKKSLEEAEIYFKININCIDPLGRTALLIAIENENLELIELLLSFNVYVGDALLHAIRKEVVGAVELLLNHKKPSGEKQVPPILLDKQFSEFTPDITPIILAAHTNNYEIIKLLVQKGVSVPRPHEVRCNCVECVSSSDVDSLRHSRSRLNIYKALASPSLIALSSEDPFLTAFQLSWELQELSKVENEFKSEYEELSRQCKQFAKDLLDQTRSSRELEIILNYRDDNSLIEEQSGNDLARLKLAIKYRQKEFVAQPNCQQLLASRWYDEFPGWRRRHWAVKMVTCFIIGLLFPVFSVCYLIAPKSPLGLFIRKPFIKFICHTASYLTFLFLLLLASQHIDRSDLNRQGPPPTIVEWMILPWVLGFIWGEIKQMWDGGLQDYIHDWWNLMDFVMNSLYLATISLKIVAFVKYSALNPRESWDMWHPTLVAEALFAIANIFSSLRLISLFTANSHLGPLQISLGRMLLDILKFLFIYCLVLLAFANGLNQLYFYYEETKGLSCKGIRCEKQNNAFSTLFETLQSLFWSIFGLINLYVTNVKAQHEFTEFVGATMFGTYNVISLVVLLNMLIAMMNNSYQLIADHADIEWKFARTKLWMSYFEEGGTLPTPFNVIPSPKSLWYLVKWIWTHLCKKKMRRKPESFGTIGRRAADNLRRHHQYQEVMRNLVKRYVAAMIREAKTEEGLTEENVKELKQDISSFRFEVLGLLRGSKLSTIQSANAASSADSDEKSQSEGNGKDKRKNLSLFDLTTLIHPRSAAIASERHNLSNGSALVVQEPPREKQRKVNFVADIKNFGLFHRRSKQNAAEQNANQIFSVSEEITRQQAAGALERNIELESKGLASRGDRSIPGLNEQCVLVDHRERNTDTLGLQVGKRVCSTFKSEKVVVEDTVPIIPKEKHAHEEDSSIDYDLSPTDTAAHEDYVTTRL
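System – HEK293 cells stably co-expressing mouse TRPC4beta and mu-opioid receptor · Signal – Fluo4 calcium-sensitive dye fluorescence, kinetic, 1 Hz baseline · Benchmarks – buffer (low) and maximal DAMGO (high) · Read-out – B score of integrated fluorescence ratio per well · Incubation – dye loading 45 min room temperature, 110 s kinetic read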
TRPC4 inh: inhibitors of mouse TRPC4 channel, primary screen, Fluo4 calcium, HEK293 TRPC4beta/mu-opioid cells; Short transient receptor potential channel 4 (Mus musculus), Q9QUQ5; DAMGO-evoked Fluo4 calcium flux; hits give low values; B-score at 10 µM; 300,000 compounds, 0.39% hits;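 active = B-score over 3 SD under the library average, no early fluorescence shift, positive overall ratio signal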
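Assay system – HEK293 line stably carrying TRPC4beta and mu-opioid receptor · Doses – single dose · Detection – Fluo4 calcium-dye fluorescence, kinetic read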
TRPC4 potent: positive allosteric modulators of TRPC4, primary screen, cell-based, mouse TRPC4beta, HEK293 mu-opioid, Fluo-4 calcium; Short transient receptor potential channel 4 (Mus musculus), Q9QUQ5; DAMGO EC20, Fluo-4 Ca2+ flux; hits give high values; B-score at 10 µM; 310,000 compounds, 0.42% hits; AID 2227, 2009;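 active = B-score of calcium response area above 5 SD of library B-scores, with initial fluorescence ratio within 5 SD of library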;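 note: B-score of integrated fluorescence ratio over time as area under calcium response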
TRPC4 sel inh 2: mouse TRPC4 off-target activity of TRPC6 inhibitors, second screen. shares compounds with TRPC6 inh. HEK293 TRPC4/MOR, membrane potential dye fluorescence; channel activated by saturating DAMGO dose. inhibition, % at 10 µM. 920 compounds, 42% hits. AID 2776;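 active = compounds whose fluorescence signal differed from control wells by over 3 SD, either direction, in both duplicate plates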
TRPC4 spec: mouse TRPC4 modulation by TRPC6 hits, confirmation, selectivity assay for TRPC6 inhibitor project, cell-based, HEK293 TRPC4/mu-opioid, membrane potential dye; activity change, negative = inhibition, % at 10 µM; shares compounds with TRPC6 inh; membrane potential fluorescence; 920 compounds, 61% hits;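 active = rise or fall in signal beyond 3 SD of buffer-only wells in both replicate plates, either sign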;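 note: integrated kinetic ratio of fluorescence range over baseline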
HEK293 MPD ctr 2-1: nonspecific membrane potential effects, parental HEK293, confirmation, counter-screen for TRPC6 inhibitor project, cell-based, second counter screen. shares compounds with TRPC6 inh. parental HEK293 membrane potential dye fluorescence; maximal acetylcholine challenge after compound addition. signal change vs control, % at 10 µM. 920 compounds, 31% hits. AID 2779, 2010;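 active = membrane potential signal moving either way by over 3 SD of the maximum-effect control, in both duplicate plates, meaning non-specific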
HEK293 MPD ctr-1: membrane potential modulation in parental HEK293, confirmation, counter-screen for TRPC6 inhibitor project, cell-based; shares compounds with TRPC6 inh; parental HEK293 membrane potential dye fluorescence; membrane potential signal change, % at 10 µM; 920 compounds, 60% hits;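 active = membrane potential signal shifting up or down by more than 3 SD of buffer-only wells, on both duplicate plates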
HEK293 MPD ctr-2: parental HEK293 membrane potential modulation, confirmation, counter-screen for TRPC6 modulator project, cell-based | 2,400 compounds, 51% hits | shares compounds with TRPC6 inh | membrane potential dye fluorescence | AID 488924, 2010 | membrane potential signal change, % at 10 µM;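 active = membrane potential signal moves up or down beyond 5 SD from buffer-only wells, on both duplicate plates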
HEK293 MPD ctr 2-2: second check of TRPC6 modulator effects in parental HEK293 cells. shares compounds with TRPC6 inh. membrane potential dye fluorescence; after compound, maximal acetylcholine stimulation. inhibition, % at 10 µM. 2,400 compounds, 14% hits. AID 488926;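 active = membrane potential signal drops by more than 5 SD from the mean control signal, in both duplicate plates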;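 note: plate controls were acetylcholine ECmax control wells for no effect and buffer only wells for full effect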
TRPC4/MOR mod: TRPC4 modulation by TRPC6 hit compounds, confirmation, selectivity assay for TRPC6 modulator project, cell-based, HEK293 TRPC4/mu-opioid, membrane potential dye, mouse | percent change from control (negative = decrease, positive = increase), % at 10 µM | membrane potential fluorescence | shares compounds with TRPC6 inh | 2,400 compounds, 69% hits | AID 488927, 2010;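 active = membrane potential signal moved up or down beyond 5 SD of buffer control wells, in both duplicate plates, actives on both sides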;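 note: plate controls were assay buffer wells for no effect and DAMGO maximal-effect wells for full effect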
TRPC4 ctr inh 2: mouse TRPC4 off-target activity of TRPC6 modulators, second screen | shares compounds with TRPC6 inh | HEK293 TRPC4/mu-opioid, membrane potential dye fluorescence; stimulated with maximal-effect DAMGO | inhibition, % at 10 µM | 2,400 compounds, 55% hits;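 active = drop in membrane potential signal beyond 5 SD of the control wells in both duplicate plates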;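 note: TRPC4 counter screen for TRPC6 hits run under conditions tuned for TRPC6 not TRPC4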
TRPC6 inh conf: mouse TRPC6 channel inhibitors, confirmation, HEK293 cells, membrane potential dye, duplicate | shares compounds with TRPC6 inh | ACh-evoked depolarization | inhibition, % at 10 µM | 3,300 compounds, 43% hits | AID 488960, 2010;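 active = fluorescence ratio falls more than 5 SD below the full-stimulation control mean, in both duplicate runs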;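 note: integrated fluorescence ratio of peak minus minimum over baseline after agonist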
TRPC6 act conf: mouse TRPC6 channel activators, confirmation, HEK293 cells, membrane potential dye, duplicate. 2,800 compounds, 11% hits. shares compounds with TRPC6 inh. activation, % at 10 µM. HEK293-TRPC6 membrane potential dye fluorescence, FDSS;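 active = ratio signal rise beyond 5 SD above unstimulated control wells' mean, seen in both duplicate runs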;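 note: plate controls were buffer EC0 wells for no effect and acetylcholine ECmax response for full effect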
Numbers without * were called inactive. In the library only some 2.3% were active in any assay of this set; here they are far more common.

Screening CCOc1ccc(S(=O)(=O)N(CC(=O)N/N=C/c2ccc(-c3ccc([N+](=O)[O-])cc3)o2)c2ccccc2)cc1 returned TRPC6 act inactive, TRPC6 inh -5.1*, TRPC4 agonist inactive, TRPC4 inh inactive, TRPC4 potent inactive, HEK293 MPD ctr-2 inactive, HEK293 MPD ctr 2-2 inactive, TRPC4/MOR mod inactive, TRPC4 ctr inh 2 inactive and TRPC6 inh conf inactive.
Cc1ccc(CNC(=O)CN(C(=O)C2(C)CC(=O)N=C3C=CC=CN32)c2ccccc2F)cc1 (stereo not drawn) was read as TRPC6 act inactive, TRPC6 inh inactive, TRPC4 agonist inactive, TRPC4 inh inactive and TRPC4 potent inactive.
Screening CC[n+]1c(/C=C/c2ccc(OC)c(OC)c2)ccc2ccccc21 returned TRPC6 act inactive, TRPC6 inh -8.1*, TRPC4 agonist inactive, TRPC4 inh inactive, TRPC4 potent inactive, HEK293 MPD ctr-2 -214%*, HEK293 MPD ctr 2-2 inactive, TRPC4/MOR mod -52%*, TRPC4 ctr inh 2 40%*, TRPC6 inh conf inactive and TRPC6 act conf inactive.
Cc1ccccc1N(C(=O)c1snc(C(N)=O)c1N)C(C(=O)NCC1CCCO1)c1ccc(N(C)C)cc1 (stereo not drawn) was read as TRPC6 act inactive, TRPC6 inh inactive, TRPC4 agonist inactive, TRPC4 inh inactive and TRPC4 potent inactive.
Screening NC(=O)NC(=O)C(Nc1ccc2c(c1)CCC2)c1ccccc1 (stereo not drawn) returned TRPC6 act inactive, TRPC6 inh -7.2*, TRPC4 agonist inactive, TRPC4 inh inactive, TRPC4 potent inactive, TRPC4 sel inh 2 inactive, TRPC4 spec inactive, HEK293 MPD ctr 2-1 inactive, HEK293 MPD ctr-1 inactive, TRPC6 inh conf inactive and TRPC6 act conf inactive.
`CCOC(=O)c1cnc2c(C(=O)OC)cccc2c1NCCN1CCOCC1` gave TRPC6 act inactive, TRPC6 inh -5*, TRPC4 agonist inactive, TRPC4 inh inactive, TRPC4 potent inactive, HEK293 MPD ctr-2 137%*, HEK293 MPD ctr 2-2 inactive, TRPC4/MOR mod 20%*, TRPC4 ctr inh 2 47%* and TRPC6 inh conf 48%*.
Screening COC(=O)C1(C)NC(c2ccc(OC)cc2)C2C(=O)N(c3ccccc3)C(=O)C21 (stereo not drawn) returned TRPC6 act inactive, TRPC6 inh -7.8*, TRPC4 agonist inactive, TRPC4 inh inactive, TRPC4 potent inactive, TRPC4 sel inh 2 inactive, TRPC4 spec inactive, HEK293 MPD ctr 2-1 inactive, HEK293 MPD ctr-1 inactive, TRPC6 inh conf inactive and TRPC6 act conf inactive.
Screening CCc1cccc(C)c1NC(=O)CSc1nnc(C)o1 returned TRPC6 act inactive, TRPC6 inh inactive, TRPC4 agonist inactive, TRPC4 inh inactive and TRPC4 potent inactive.
Screening COc1ccccc1Nc1nc(N)nc(CSC(=S)N2CCCCC2)n1 returned TRPC6 act 11*, TRPC6 inh -9.5*, TRPC4 agonist inactive, TRPC4 inh inactive, TRPC4 potent inactive, HEK293 MPD ctr-2 inactive, HEK293 MPD ctr 2-2 inactive, TRPC4/MOR mod inactive, TRPC4 ctr inh 2 inactive, TRPC6 inh conf inactive and TRPC6 act conf inactive.
Screening CSc1ccc(CN(C)CCc2ccccn2)cc1 returned TRPC6 act inactive, TRPC6 inh inactive, TRPC4 agonist inactive, TRPC4 inh inactive and TRPC4 potent inactive.
For CC1CC(O)(CC(O)(c2ccccc2)c2ccccc2)C(C)CN1C (stereo not drawn) the results were TRPC6 act inactive, TRPC6 inh inactive, TRPC4 agonist inactive, TRPC4 inh inactive and TRPC4 potent inactive.
Screening CC(C)n1cnc2c(N(C)c3ccccc3)nc(N(CCN(C)C)Cc3ccccc3)nc21 returned TRPC6 act inactive, TRPC6 inh -5.8*, TRPC4 agonist 110*, TRPC4 inh inactive, TRPC4 potent inactive, HEK293 MPD ctr-2 87%*, HEK293 MPD ctr 2-2 inactive, TRPC4/MOR mod 40%*, TRPC4 ctr inh 2 96%*, TRPC6 inh conf 48%* and TRPC6 act conf inactive.
For O=C(NCc1nnnn1-c1ccc(Cl)cc1)c1ccc(Br)o1 the results were TRPC6 act inactive, TRPC6 inh inactive, TRPC4 agonist inactive, TRPC4 inh inactive and TRPC4 potent inactive.
